One data set deals with SK-OV-3 (ovarian). The data set can be described thus: SRB cytotoxicity assay, SK-OV-3. The class given is cell-based, human. Particulars: read-out: GI50 (μM) SRB assay SK-OV-3, SK-OV-3, 48 h. In a few lines: (§1)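 Serial dilutions of the test compound were added to the cells for 48 h. Cells were then fixed with trichloroacetic acid, washed, dried and stained with sulforhodamine B. The dye was solubilised and read at 540 nm, normalised to 630 nm.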
In general terms: The SRB assay estimates cell density from bound dye.

For the next data set, the system named is NCI-H460 (lung). The data set can be described thus: SRB cytotoxicity assay, NCI-H460. Type of data set: cell-based, human. Particulars: read-out: GI50 (μM) SRB assay NCI-H460, NCI-H460, 48 h. The method in brief:
as §1

Another data set has as its system DU-145 (prostate). The data set can be described thus: SRB cytotoxicity assay, DU-145. The class given is cell-based, human. The note with it: read-out: GI50 (μM) SRB assay DU-145, DU-145, 48 h. In a few lines:
as §1

Data set [1] concerns MDA-MB-231-luc orthotopic human tumor xenografts. The data set can be described thus: In vivo dynamic bioluminescence imaging. Further details: species or system SCID mice. In a few lines: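 Female SCID mice carried orthotopic mammary fat pad tumors grown from […] MDA-MB-231-Luc cells (stable lentiviral firefly luciferase) in 30% Matrigel, used at about 5 mm diameter. Under 2% isoflurane in O2, mice received D-luciferin 120 mg/kg in saline SC at the fore-back neck, and BLI images were taken over 35 min. The test compound (20, 30 or 40 mg/kg), saline, or CA4P 120 mg/kg was given IP immediately after baseline. BLI was repeated with fresh luciferin at 4 and 24 h, and light intensity-time curves were analysed.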

The target of data set [2] is purified bovine brain tubulin (Bos taurus, UniProt P81947+Q6B856). Particulars: read-out: Inhibition of tubulin polymerization IC50 (μM) ± SD; cited from earlier work.
The next data set deals with tubulin. The data set can be described thus: Inhibition of [3H]colchicine binding to tubulin. The note with it: 1.0 μM tubulin, 5.0 μM [3H]colchicine.
In data set [3] the test system is human cancer cell lines [SK-OV-3 (ovarian), NCI-H460 (lung), and DU-145 (prostate)]. The data set can be described thus: SRB cytotoxicity assay, panel of three human cancer cell lines. The class given is cell-based. Particulars: read-out: GI50 against two of the three cell lines. The method in brief:
as §1

For data set [4], the system named is breast tumor bearing SCID mice. The data set can be described thus: Acute toxicity in breast tumor bearing SCID mice. The class given is in vivo. Particulars: IP administration of saline solutions, doses up to 40 mg/kg.

“Also recorded” adds a separate entry of the source. Like-named read-outs stand apart in the source and are kept apart here.

purified bovine brain tubulin, sequence (P81947 whole entry): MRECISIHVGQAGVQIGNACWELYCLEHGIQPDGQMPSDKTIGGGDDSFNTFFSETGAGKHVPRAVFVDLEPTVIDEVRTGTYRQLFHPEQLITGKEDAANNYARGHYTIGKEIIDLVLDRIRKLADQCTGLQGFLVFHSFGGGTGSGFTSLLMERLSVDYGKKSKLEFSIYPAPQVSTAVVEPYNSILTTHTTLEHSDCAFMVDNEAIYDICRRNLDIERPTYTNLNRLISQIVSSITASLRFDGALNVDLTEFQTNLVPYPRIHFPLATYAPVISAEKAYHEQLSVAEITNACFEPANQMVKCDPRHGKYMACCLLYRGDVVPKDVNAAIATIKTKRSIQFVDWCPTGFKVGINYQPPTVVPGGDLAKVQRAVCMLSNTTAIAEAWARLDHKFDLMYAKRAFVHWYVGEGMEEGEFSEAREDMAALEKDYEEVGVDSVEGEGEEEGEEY
purified bovine brain tubulin, sequence (Q6B856 whole entry): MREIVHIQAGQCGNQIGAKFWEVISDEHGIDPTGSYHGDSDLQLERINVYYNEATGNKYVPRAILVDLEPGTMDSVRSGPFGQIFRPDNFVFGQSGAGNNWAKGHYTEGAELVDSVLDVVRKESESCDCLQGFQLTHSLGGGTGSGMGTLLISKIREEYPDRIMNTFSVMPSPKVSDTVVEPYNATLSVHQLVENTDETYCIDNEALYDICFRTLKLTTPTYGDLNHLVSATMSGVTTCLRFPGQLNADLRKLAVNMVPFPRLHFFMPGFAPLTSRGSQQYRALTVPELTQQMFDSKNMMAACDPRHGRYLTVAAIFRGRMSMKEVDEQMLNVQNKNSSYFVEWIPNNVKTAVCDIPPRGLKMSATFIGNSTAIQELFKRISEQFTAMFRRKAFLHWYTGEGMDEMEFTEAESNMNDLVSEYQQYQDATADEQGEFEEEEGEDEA

By GI50 is commonly meant the concentration that inhibits growth by half. For orientation: IC50 means the concentration that gives 50% inhibition. As to `COc1ccc(/C=C\c2cc(OC)c(OC)c(OC)c2)cc1OP(=O)(O)O` [CA4P, combretastatin A-4P, reference compound], the GI50 in the data set on SK-OV-3 (ovarian) (average of n ≥ 3) was determined as 0.00119 µM; in the data set with NCI-H460 (lung) (average of n ≥ 3), 0.00194 µM; with DU-145 (prostate) (average of n ≥ 3) it was 0.00323 µM. Further, the “reduction of BLI signal / light emission” value in data set [1] (CA4P 120 mg/kg IP in saline, 4 h) is recorded as “greater than 90%”. Further, in data set [1] (CA4P 120 mg/kg IP in saline, after 24 h), the “reduction of BLI signal (remained depressed)” value was more than 75%. Further, the IC50 in data set [2] was more than 40 µM.
In the case of `COc1ccc2c(c1)CCCC=C2c1cc(OC)c(OC)c(OC)c1` [Compound 29, 3-Methoxy-9-(3′,4′,5′-trimethoxyphenyl)-6,7-dihydro-5H-benzo[7]annulene], the “% Inhibition of colchicine binding ± SD” value is 37 ± 5% in the data set with tubulin (1 μM inhibitor) and 72 ± 0.8% with tubulin (5 μM inhibitor). Further, the 50% growth inhibitory concentration (GI50) came to 0.0516 µM in the data set with SK-OV-3 (ovarian) (Homo sapiens), 0.0527 µM in the data set on NCI-H460 (lung) (Homo sapiens) and 0.0619 µM in the data set on DU-145 (prostate) (Homo sapiens).
On to `COc1ccc2c(c1C)CCCC=C2c1cc(OC)c(OC)c(OC)c1` [Compound 30, 3-Methoxy-4-methyl-9-(3′,4′,5′-trimethoxyphenyl)-6,7-dihydro-5H-benzo[7]annulene], for which, in the data set on tubulin (5 μM inhibitor), the “% Inhibition of colchicine binding ± SD” value is 65 ± 0.6 (5 μM) %. Further, the GI50 was determined as 0.33 µM in the data set on SK-OV-3 (ovarian) (Homo sapiens), 0.422 µM in the data set on NCI-H460 (lung) (Homo sapiens) and 0.644 µM with DU-145 (prostate) (Homo sapiens).
Consider `CCc1c(OC)ccc2c1CCCC=C2c1cc(OC)c(OC)c(OC)c1` [Compound 31, 4-Ethyl-3-methoxy-9-(3′,4′,5′-trimethoxyphenyl)-6,7-dihydro-5H-benzo[7]annulene], for which the GI50 with SK-OV-3 (ovarian) (Homo sapiens) was 0.568 µM; in the data set on NCI-H460 (lung) (Homo sapiens) it was 0.763 µM; with DU-145 (prostate) (Homo sapiens), 1.51 µM; in data set [3] it was less than 1000 nM.
For the molecule `COc1cc(C2=CCCCc3c2ccc(OC)c3OC)cc(OC)c1OC` [Compound 35, 3,4-Dimethoxy-9-(3′,4′,5′-trimethoxyphenyl)-6,7-dihydro-5H-benzo[7]annulene], the “% Inhibition of colchicine binding ± SD” value in the data set with tubulin (5 μM inhibitor) was found to be 30 ± 4%; with tubulin (50 μM inhibitor), 56 ± 4%. The GI50 turned out to be 0.277 µM with SK-OV-3 (ovarian) (Homo sapiens), 0.593 µM in the data set on NCI-H460 (lung) (Homo sapiens) and 0.708 µM with DU-145 (prostate) (Homo sapiens).
With `COc1ccc2c(c1)CCCC=C2c1ccc(OC)c(OC)c1OC` [Compound 62, 3-Methoxy-9-(2′,3′,4′-trimethoxyphenyl)-6,7-dihydro-5H-benzo[7]annulene], the “% Inhibition of colchicine binding ± SD” value with tubulin (1 μM inhibitor) was determined as 36 ± 5%; in the data set on tubulin (5 μM inhibitor) it was 69 ± 3%. The figures for the 50% growth inhibitory concentration (GI50) in the data set with SK-OV-3 (ovarian) (Homo sapiens), in the data set on NCI-H460 (lung) (Homo sapiens) and in the data set on DU-145 (prostate) (Homo sapiens) were 0.0432 µM, 0.12 µM and 0.0562 µM, respectively.
On to `COc1ccc2c(c1O)CCCC=C2c1ccccc1` [Compound 64, 3-Methoxy-9-phenyl-6,7-dihydro-5H-benzo[7]annulen-4-ol], for which the GI50 is 0.557 µM in the data set with SK-OV-3 (ovarian) (Homo sapiens), 0.652 µM in the data set on NCI-H460 (lung) (Homo sapiens), 4.4 µM with DU-145 (prostate) (Homo sapiens) and less than 1000 nM in data set [3].
`COc1ccc2c(c1O)CCCC=C2c1cc(C(F)(F)F)cc(C(F)(F)F)c1` [Compound 65, 9-(3′,5′-Bis(trifluoromethyl)phenyl)-3-methoxy-6,7-dihydro-5H-benzo[7]annulen-4-ol]: the “% Inhibition of colchicine binding ± SD” value in the data set with tubulin (5 μM inhibitor) was found to be 8.5 ± 4%; in the data set on tubulin (50 μM inhibitor), 37 ± 5%. The concentration for 50% growth inhibition (GI50) in the data set with SK-OV-3 (ovarian) (Homo sapiens) is 4.81 µM; with NCI-H460 (lung) (Homo sapiens), 4.39 µM; in the data set with DU-145 (prostate) (Homo sapiens) it was 4.92 µM.
As to `COc1cc(C2=CCCCc3cc(O)ccc32)cc(OC)c1OC` [Compound 68, 9-(3′,4′,5′-Trimethoxyphenyl)-6,7-dihydro-5H-benzo[7]annulen-3-ol], the “% Inhibition of colchicine binding ± SD” value in the data set on tubulin (5 μM inhibitor) is on record as 27 ± 5 (5 μM) %. Moreover, the GI50 in the data set on SK-OV-3 (ovarian) (Homo sapiens) turned out to be 0.527 µM; in the data set with NCI-H460 (lung) (Homo sapiens), 0.647 µM; in the data set on DU-145 (prostate) (Homo sapiens), 1.02 µM.
Take `COc1ccc2c(c1O)CCCCC2c1cc(OC)c(OC)c(OC)c1` (stereo not shown) [Compound 72, 2-Methoxy-5-(3′,4′,5′-trimethoxyphenyl)-6,7,8,9-tetrahydro-5H-benzo[7]annulen-1-ol]: the “% Inhibition of colchicine binding ± SD” value in the data set on tubulin (1 μM inhibitor) is reported as 21 ± 0.9%; in the data set on tubulin (5 μM inhibitor) it was 67 ± 0.6%. Moreover, the values for the GI50 in the data set with SK-OV-3 (ovarian) (Homo sapiens), with NCI-H460 (lung) (Homo sapiens) and in the data set on DU-145 (prostate) (Homo sapiens) were 0.408 µM, 0.141 µM and 0.57 µM, respectively.
`COc1cc(C2CCCCc3c2ccc(OC)c3OP(=O)([O-])[O-])cc(OC)c1OC.[Na+].[Na+]` (stereo not shown) [Compound 73, 2-Methoxy-5-(3′,4′,5′-trimethoxyphenyl)-6,7,8,9-tetrahydro-5H-benzo[7]annulen-1-yl disodium phosphate]: the GI50 in the data set with SK-OV-3 (ovarian) (average of n ≥ 3) was determined as 0.357 µM; with NCI-H460 (lung) (average of n ≥ 3), 0.145 µM; in the data set on DU-145 (prostate) (average of n ≥ 3), 0.753 µM. Moreover, the “effect on light emission (dynamic BLI)” value in data set [1] (30 mg/kg, 4 h after administration) is recorded as “modest effect”. In data set [1] (40 mg/kg IP in saline, 4 h after administration), the “reduction of the emitted BLI signal” value is “about 50%”. For the same molecule, the BLI signal recovery result in data set [1] (20, 30 or 40 mg/kg IP, within 24 h) was “generally returned to its original level; also recorded: substantial recovery”. Besides, in data set [1] (20 or 30 mg/kg IP in saline, 4 h after administration), the “reduction of BLI signal” value is on record as “modest reduction”. Further, the “acute toxicity over 24 h” value in data set [4] was “no obvious acute toxicity”.
